Consider one compound from ChEMBL document CHEMBL4152390, “Discovery of the First-in-Class Dual Histone Deacetylase-Proteasome Inhibitor” (J Med Chem, 2018).

The source made the active and inactive calls. The calls are words filed in the database; no cut-off is given here.

For assay [1], the target named is T1, Protein deacetylase HDAC6 (Homo sapiens) (UniProt Q9UBN7).
T1 sequence (whole entry): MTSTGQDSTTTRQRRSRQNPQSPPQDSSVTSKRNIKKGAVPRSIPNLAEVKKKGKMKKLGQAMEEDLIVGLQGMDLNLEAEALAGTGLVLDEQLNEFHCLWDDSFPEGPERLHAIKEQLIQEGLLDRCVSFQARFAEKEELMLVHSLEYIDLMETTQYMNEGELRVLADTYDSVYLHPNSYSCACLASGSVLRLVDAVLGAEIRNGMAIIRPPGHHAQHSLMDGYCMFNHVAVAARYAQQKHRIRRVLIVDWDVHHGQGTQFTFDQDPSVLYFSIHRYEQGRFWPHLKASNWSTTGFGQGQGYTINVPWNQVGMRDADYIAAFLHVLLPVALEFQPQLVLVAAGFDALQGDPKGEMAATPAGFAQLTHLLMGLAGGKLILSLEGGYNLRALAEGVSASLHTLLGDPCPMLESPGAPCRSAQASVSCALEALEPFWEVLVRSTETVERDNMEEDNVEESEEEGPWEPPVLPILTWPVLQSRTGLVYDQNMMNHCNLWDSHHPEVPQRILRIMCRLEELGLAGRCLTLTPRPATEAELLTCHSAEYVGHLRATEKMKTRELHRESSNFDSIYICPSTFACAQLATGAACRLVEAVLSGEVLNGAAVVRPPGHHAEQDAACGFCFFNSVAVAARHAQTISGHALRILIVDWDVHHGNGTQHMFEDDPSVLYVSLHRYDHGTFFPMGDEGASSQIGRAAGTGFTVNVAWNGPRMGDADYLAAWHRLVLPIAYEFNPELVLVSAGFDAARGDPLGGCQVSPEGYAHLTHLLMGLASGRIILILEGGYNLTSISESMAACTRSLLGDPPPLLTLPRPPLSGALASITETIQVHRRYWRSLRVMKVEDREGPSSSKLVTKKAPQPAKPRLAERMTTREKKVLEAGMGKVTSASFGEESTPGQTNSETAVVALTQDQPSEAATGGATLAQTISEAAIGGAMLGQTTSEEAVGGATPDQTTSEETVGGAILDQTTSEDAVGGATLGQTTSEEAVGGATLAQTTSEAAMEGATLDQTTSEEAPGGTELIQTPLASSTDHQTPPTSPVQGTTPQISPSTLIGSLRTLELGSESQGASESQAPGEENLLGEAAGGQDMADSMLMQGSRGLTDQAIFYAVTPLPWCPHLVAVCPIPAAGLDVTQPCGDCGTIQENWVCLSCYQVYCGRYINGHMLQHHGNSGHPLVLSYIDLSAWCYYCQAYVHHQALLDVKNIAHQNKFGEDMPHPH
The experiment in a line: Inhibition of HDAC6 in human HL60 cells assessed as increase in acetyl-histone H3 expression at 0.1 to 10 uM after 24 hrs by immunoblot assay. The class given is cell-based. Summed up:
(§1)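 Cells exposed for 24 h at indicated concentrations; lysates immunoblotted for acetyl-α-tubulin, acetyl-histone H3, PARP, with GAPDH as loading control.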
Background: A western blot detects proteins with antibodies after separation by electrophoresis.

Assay [2] has as its target T1, Protein deacetylase HDAC6 (Homo sapiens). The experiment in a line: Inhibition of HDAC6 in human SEM cells assessed as increase in acetyl-histone H3 expression at 0.1 to 10 uM after 24 hrs by immunoblot assay. The class given is cell-based. An outline of the steps:
as §1

For the next assay, the species on record is Homo sapiens. The experiment in a line: Inhibition of HDAC6/chymotrypsin-like activity of 20S proteasome in human HL60 cells assessed as increase in cleaved PARP expression at 0.1 to 10 uM after 24 hrs by immunoblot assay. The class given is cell-based. An outline of the steps: as §1
Assay [3] has as its target Proteasome Macropain subunit (Homo sapiens) (UniProt P49721). The experiment in a line: Inhibition of trypsin-like activity of 20S proteasome in human imatinib-resistant SUP-B15 cells at 4 nM to 25 uM using Z-LRR-aminoluciferin as substrate after 2 hrs by proteasome-Glo assay. The class given is cell-based.
Assay [4] is described as follows: Cytotoxicity against human BCP-ALL cells derived from patient 2 after 72 hrs by CellTiter-Glo luminescent cell viability assay. The class given is functional, cell-based. Summed up: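 Compounds dispensed digitally at increasing concentrations, 50 nM–25 μM; viability read by CellTiter-Glo luminescence after 72 h. Raw data normalized to controls, IC50 from sigmoid dose curve by non-linear regression. Patient samples: primary cells from newly diagnosed or relapsed patients, cultured in stem cell expansion or mononuclear cell medium.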
On the technique in general: Cellular ATP, detected with luciferase, serves as a proxy for viable cell number.

The subject of assay [5] is SEM cells. The experiment in a line: Antiproliferative activity against human SEM cells at IC50 to 2 times IC50 after 24 to 72 hrs by trypan exclusion method. The class given is functional, cell-based.
For assay [6], the system named is SEM cells. The experiment in a line: Cell cycle arrest in human SEM cells assessed as accumulation at S phase after 48 hrs by propidium iodide staining-based FACS analysis. The assay is classed as functional. (Flow cytometry measures light scatter and fluorescence of single cells or particles in a stream.)
Assay [7] has as its system SEM cells. The experiment in a line: Inhibition of HDAC6/chymotrypsin-like activity of 20S proteasome in human SEM cells assessed as increase in Grp94 protein expression at 0.1 to 10 uM after 18 hrs by Western blot assay. The class given is cell-based. Summed up:
(§2)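 Cells treated 18 h at indicated concentrations; lysates analysed by western blot for heat shock (Grp94, HSP70, HSP40, HSP27), UPR (BIP, ATF4, ATF6, pJNK) and autophagy (LC3B, p62) proteins.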

For assay [8], the system named is SEM cells. The experiment in a line: Inhibition of HDAC6/chymotrypsin-like activity of 20S proteasome in human SEM cells assessed as increase in HSP70 protein expression at 0.1 to 10 uM after 18 hrs by Western blot assay. The class given is cell-based. Summed up:
as §2

Assay [9] relates to SEM cells. The experiment in a line: Inhibition of HDAC6/chymotrypsin-like activity of 20S proteasome in human SEM cells assessed as increase in HSP40 protein expression at 0.1 to 10 uM after 18 hrs by Western blot assay. The class given is cell-based. Summed up: as §2
Assay [10] relates to SEM cells. The experiment in a line: Inhibition of HDAC6/chymotrypsin-like activity of 20S proteasome in human SEM cells assessed as increase in ATF4 protein expression at 0.1 to 10 uM after 18 hrs by Western blot assay. The assay is classed as cell-based. An outline of the steps: as §2
Assay [11] has as its system SEM cells. The experiment in a line: Inhibition of HDAC6/chymotrypsin-like activity of 20S proteasome in human SEM cells assessed as increase in ATF6 protein expression at 0.1 to 10 uM after 18 hrs by Western blot assay. The class given is cell-based. Summed up:
as §2

The next assay deals with T2, Histone deacetylase 8 (Homo sapiens, UniProt Q9BY41).
T2 sequence (Q9BY41 whole entry): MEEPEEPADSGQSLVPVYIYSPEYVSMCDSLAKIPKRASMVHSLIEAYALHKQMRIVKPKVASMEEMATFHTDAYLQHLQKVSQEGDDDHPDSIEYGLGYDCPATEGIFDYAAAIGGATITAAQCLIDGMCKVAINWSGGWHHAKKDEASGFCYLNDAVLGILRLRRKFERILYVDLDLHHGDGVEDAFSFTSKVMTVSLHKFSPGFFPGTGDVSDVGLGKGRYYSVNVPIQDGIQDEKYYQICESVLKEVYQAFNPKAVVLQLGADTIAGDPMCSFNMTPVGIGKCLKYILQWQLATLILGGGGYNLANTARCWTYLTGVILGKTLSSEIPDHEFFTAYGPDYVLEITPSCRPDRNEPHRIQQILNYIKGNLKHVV
The experiment in a line: Inhibition of C-terminal His-tagged recombinant human HDAC8 expressed in baculovirus infected insect cells using RHK(Ac)K(Ac)AMC as substrate by fluorescence-based assay.

Chain of Proteasome Macropain subunit (Homo sapiens) (P49721 whole entry): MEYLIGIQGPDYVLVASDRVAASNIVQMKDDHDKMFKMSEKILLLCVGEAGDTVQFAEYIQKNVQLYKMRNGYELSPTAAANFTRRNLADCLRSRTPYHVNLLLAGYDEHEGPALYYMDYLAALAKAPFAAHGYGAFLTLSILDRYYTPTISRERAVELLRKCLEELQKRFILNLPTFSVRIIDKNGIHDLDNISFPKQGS

On to `C[C@H](NC(=O)[C@H](CC(=O)NCC(C)(C)C)NC(=O)c1ccc(C(=O)NO)cc1)C(=O)NCc1ccccc1`, for which the inhibition result (in assay [1]; in assay [2]; in the assay filed under Homo sapiens; with SEM cells [7]; in the assay with SEM cells [8]; in the assay on SEM cells [9]) was “Active” in each case. Moreover, the inhibition entry in the assay on SEM cells [10] and in the assay with SEM cells [11] was “Active” throughout. Besides, the inhibition result in assay [3] is “inactive”. The results for the IC50 (in [4]; at Histone deacetylase 8) were 1840 nM and 530 nM, respectively. Further, the result in the assay with SEM cells [5] was Active. For the same compound, the Activity entry in the assay on SEM cells [6] was “Dose-dependent effect”.

In general, IC50 refers to the point on the concentration scale where inhibition reaches its midpoint.
